From BindingDB's records for doi:10.1016/j.ejmech.2011.10.026 (National Cheng Kung University, 2012)

Biological target: T1, Nitric oxide synthase, inducible (Mus musculus, UniProt P29477)
T1 sequence (P29477 whole entry): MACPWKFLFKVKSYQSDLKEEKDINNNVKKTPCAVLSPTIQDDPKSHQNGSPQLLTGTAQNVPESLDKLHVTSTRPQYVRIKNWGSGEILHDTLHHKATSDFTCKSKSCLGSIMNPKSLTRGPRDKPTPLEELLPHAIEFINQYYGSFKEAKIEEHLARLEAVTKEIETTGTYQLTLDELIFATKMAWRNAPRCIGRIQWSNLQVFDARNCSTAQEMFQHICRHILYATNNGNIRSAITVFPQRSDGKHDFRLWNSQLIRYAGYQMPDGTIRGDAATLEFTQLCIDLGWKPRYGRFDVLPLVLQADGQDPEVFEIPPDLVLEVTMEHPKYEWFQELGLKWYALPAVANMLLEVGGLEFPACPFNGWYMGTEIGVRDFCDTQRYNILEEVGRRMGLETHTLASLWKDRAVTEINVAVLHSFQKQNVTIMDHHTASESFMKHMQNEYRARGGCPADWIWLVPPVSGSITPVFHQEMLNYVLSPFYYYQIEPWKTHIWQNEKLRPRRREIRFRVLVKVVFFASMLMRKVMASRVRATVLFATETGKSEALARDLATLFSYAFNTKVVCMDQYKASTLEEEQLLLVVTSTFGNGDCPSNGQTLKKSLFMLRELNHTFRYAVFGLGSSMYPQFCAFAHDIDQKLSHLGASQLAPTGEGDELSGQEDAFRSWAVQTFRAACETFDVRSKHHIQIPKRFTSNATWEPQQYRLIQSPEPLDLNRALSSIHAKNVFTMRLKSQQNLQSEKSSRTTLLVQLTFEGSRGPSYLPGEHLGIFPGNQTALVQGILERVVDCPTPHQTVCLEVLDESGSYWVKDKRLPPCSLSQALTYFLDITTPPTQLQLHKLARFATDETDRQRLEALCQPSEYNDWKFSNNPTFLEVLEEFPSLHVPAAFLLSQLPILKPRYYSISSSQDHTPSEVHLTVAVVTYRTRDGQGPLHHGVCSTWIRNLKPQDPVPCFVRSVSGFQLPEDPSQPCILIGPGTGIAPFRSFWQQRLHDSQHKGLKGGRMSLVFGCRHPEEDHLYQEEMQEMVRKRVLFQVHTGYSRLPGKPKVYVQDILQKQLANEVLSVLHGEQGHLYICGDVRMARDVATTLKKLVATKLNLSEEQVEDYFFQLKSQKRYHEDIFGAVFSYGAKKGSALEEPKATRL
Assay: Inhibition of iNOS-mediated nitric oxide production in LPS-stimulated mouse BV2 cells measured after 24 hrs of post-stimulation by Griess reaction method
How it was run: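 Murine BV2 microglia in DMEM with 5% FBS were given compound at 1–50 µM and stimulated with LPS 0.5 µg/mL. Nitrite accumulated in the medium was measured by Griess reagent 24 h after stimulation. IC50 given as mean ± SEM of three experiments on different days using cells from different passages.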

| IC50 [µM] | SMILES |
| --- | --- |
| 1.82 | COc1cccc(/C=C/C(=O)c2cc(C(=O)/C=C/c3cccc(OC)c3OC)c(O)cc2O)c1OC |
| 0.95 | COc1ccc(/C=C/C(=O)c2cc(C(=O)/C=C/c3ccc(OC)c(OC)c3)c(O)cc2O)cc1OC |
| 8.09 | COc1cccc(/C=C/C(=O)c2cc(C(=O)/C=C/c3cccc(OC)c3)c(O)cc2O)c1 |
| 23.3 | COc1ccc(OC)c(/C=C/C(=O)c2cc(C(=O)/C=C/c3cc(OC)ccc3OC)c(O)cc2O)c1 |
| 7.04 | COc1ccc(/C=C/C(=O)c2cc(C(=O)/C=C/c3ccc(OC)c(OC)c3OC)c(O)cc2O)c(OC)c1OC |

Continued, compound first:

| SMILES | IC50 [µM] |
| --- | --- |
| O=C(/C=C/c1ccco1)c1cc(C(=O)/C=C/c2ccco2)c(O)cc1O | 4 |
| CC(=O)c1cc(C(=O)C=Cc2ccc3c(c2)OCO3)c(O)cc1O | 17.7 |
| O=C(/C=C/c1ccccn1)c1cc(C(=O)/C=C/c2ccccn2)c(O)cc1O | 8.65 |
| COc1ccc(/C=C/C(=O)c2cc(C(=O)/C=C/c3ccc(OC)cc3)c(O)cc2O)cc1 | 25.7 |
| O=C(/C=C/c1ccccc1)c1cc(C(=O)/C=C/c2ccccc2)c(O)cc1O | 5.44 |
| Cc1ccsc1/C=C/C(=O)c1cc(C(=O)/C=C/c2sccc2C)c(O)cc1O | 43.3 |
| Cc1ccc(/C=C/C(=O)c2cc(C(=O)/C=C/c3ccc(C)o3)c(O)cc2O)o1 | 36.3 |
